Data set [1] can be described thus: Cytotoxicity against human HuH5.2 cells by MTS assay. It counts as cell-based, Huh-5-2. On the technique in general: Formazan colour is commonly taken as a measure of viable cells.
Data set [2] deals with Hepatitis C virus. The experiment in a line: Antiviral activity against Hepatitis C virus subtype 1b infected in human HuH5.2 cells assessed as inhibition of virus-induced cytopathic effect. It counts as functional, organism-based, Hepacivirus hominis. The note with it: genotype 1b, Huh-5-2. The gist of the method:
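Eight-step 1:2 dilution series, 72 h at 37 °C. Cells lysed and luciferase luminescence read, expressed as % of untreated controls. EC50 taken from the dose-response curve, means ± SD of at least three independent experiments.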
In general terms: Protection from cytopathic effect is a common read-out in antiviral testing.

The nature of data set [3]: Selectivity index, ratio of CC50 for human HuH5.2 cells to EC50 for Hepatitis C virus subtype 1b. It counts as toxicity. The note with it: read-out: Ratio CC50/EC50. The gist of the method: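 Ratio of CC50 (MTS, 72 h) to EC50 (luciferase replicon read-out), both measured in parallel in Huh 5-2 replicon cells.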
Data set [4] has as its system Hepatitis C virus. As to the kind of experiment: Binding affinity to Hepatitis C virus (isolate Con1) NS5B […] by surface plasmon resonance analysis. Set-up: species or system Hepacivirus hominis.
The test system of data set [5] is Hepatitis C virus. The experiment in a line: Inhibition of N-terminal His-tagged recombinant Hepatitis C virus subtype 1b NS5B Cdelta21 RNA dependent RNA polymerase expressed in Escherichia coli at 50 uM by liquid scintillation counting analysis. The gist of the method: (§1)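 N-His-tagged NS5BCΔ21 (NIH1b), purified from E. coli DH5α on Ni-NTA, 100 ng per reaction. Reaction stopped with cold TCA/pyrophosphate, products filter-precipitated and scintillation-counted. Compound tested at 50 µM, activity relative to DMSO control.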

Data set [6] deals with Hepatitis C virus. The experiment in a line: Inhibition of N-terminal His-tagged recombinant Hepatitis C virus subtype 1b NS5B Cdelta21 RNA dependent RNA polymerase expressed in Escherichia coli by liquid scintillation counting analysis. The gist of the method: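 Dose-response with 8–12 concentrations, in duplicate in two independent experiments. IC50 obtained by nonlinear regression, means ± SD.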

In data set [7] the test system is Hepatitis C virus. The experiment in a line: Inhibition of N-terminal His-tagged recombinant Hepatitis C virus subtype 1b N-terminal His-tagged expressed in Escherichia coli at 50 uM by liquid scintillation counting analysis relative to control. Summed up: as §1
For data set [8], the system named is Hepatitis C virus. The experiment in a line: Inhibition of N-terminal His-tagged recombinant Hepatitis C virus subtype 1b N-terminal His-tagged expressed in Escherichia coli at non-toxic concentration by liquid scintillation counting analysis relative to control. The gist of the method:
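Recombinant NS5B genotype 1b (NIH1b) was His-tagged, C-terminally truncated by 21 residues, expressed in E. coli DH5α and purified on Ni-NTA. Products were TCA-precipitated on filters and counted by scintillation relative to the DMSO control. Compounds were screened at 50 µM.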

In data set [9] the test system is Hepatitis C virus. As to the kind of experiment: Antiviral activity against Hepatitis C virus subtype 1b infected in human Huh-9-13 cells assessed as inhibition of virus-induced cytopathic effect. The class given is functional, organism-based, Hepacivirus hominis. The note with it: genotype 1b.

Molecules are shown by their SMILES.

Consider `CS(=O)(=O)Nc1ccc(NC(=O)c2nn(-c3ccccc3)c3c2NS(=O)(=O)c2ccccc2-3)cc1`, for which, in data set [1], the CC50 – broadly, the concentration at which the toxic effect on the cells reaches its halfway point – is > 239 µM. The EC50 – broadly, the concentration needed to bring the measured effect to its halfway point – in the data set with Hepatitis C virus [2] came out at 14 µM.
As for `CS(=O)(=O)Nc1ccc(NC(=O)c2nn(-c3cccc([N+](=O)[O-])c3)c3c2NS(=O)(=O)c2ccccc2-3)cc1`, the selectivity ratio in data set [3] is ≥ 1. Also, in data set [1], the CC50 was > 220 µM. Further, the Kd (as a rule, a measure of binding affinity in units of concentration) in the data set on Hepatitis C virus [4] came to 14 µM. For the same compound, in the data set on Hepatitis C virus [2], the EC50 was > 220 µM and the EC90 – broadly, the concentration needed for an effect of 90% – was > 220 µM. For the same compound, the inhibition (as a rule, the relative decrease from the control value, in per cent) at 50 µM in the data set with Hepatitis C virus [5] was 33.7%.
For `CS(=O)(=O)Nc1ccc(NC(=O)c2nn(-c3ccccc3[N+](=O)[O-])c3c2NS(=O)(=O)c2ccccc2-3)cc1`, the CC50 in [1] was > 220 µM. Further, the EC50 in the data set with Hepatitis C virus [2] came out at 17.8 µM.
For the compound `CS(=O)(=O)Nc1ccc(NC(=O)c2nn(-c3ccc([N+](=O)[O-])cc3)c3c2NS(=O)(=O)c2ccccc2-3)cc1`, the EC50 with Hepatitis C virus [2] is 7.9 µM. In the data set with Hepatitis C virus [6], the IC50 (usually the concentration that inhibits the measured activity by half) was 7.7 µM.
Take `CN1c2c(C(=O)Nc3ccc(NS(C)(=O)=O)cc3)nn(-c3cccc(N)c3)c2-c2ccccc2S1(=O)=O`: the inhibition at 50 µM with Hepatitis C virus [7] and with Hepatitis C virus [5] was 45.8% in each case. In addition, the EC50 with Hepatitis C virus [2] stood at 9.2 µM.
As to `CN1c2c(C(=O)Nc3ccc(NS(C)(=O)=O)cc3)nn(-c3ccccc3N)c2-c2ccccc2S1(=O)=O`, the EC50 with Hepatitis C virus [2] worked out at 26 µM.
Same read-out and setting: the result for `CN1c2c(C(=O)Nc3ccc(NS(C)(=O)=O)cc3)nn(-c3ccc(N)cc3)c2-c2ccccc2S1(=O)=O` reads 12 µM.
On to `CN1c2c(C(=O)Nc3ccc(N)cc3)nn(-c3cccc(F)c3)c2-c2ccccc2S1(=O)=O`, for which the inhibition at 50 µM with Hepatitis C virus [7] and with Hepatitis C virus [5] was 31.5% in each case. In the data set with Hepatitis C virus [2], the EC50 is 19 µM.
Take `CN1c2c(C(=O)Oc3ccc(NS(C)(=O)=O)cc3)nn(-c3cccc(F)c3)c2-c2ccccc2S1(=O)=O`: the inhibition at 50 µM with Hepatitis C virus [7] was determined as 21%; in the data set on Hepatitis C virus [5], 21.4%. Moreover, the EC50 in the data set with Hepatitis C virus [2] came out at 88 µM.
Turning to `COC(=O)c1nn(-c2cccc(F)c2)c2c1N(C)S(=O)(=O)c1ccccc1-2`, the results for the inhibition at 50 µM in the data set with Hepatitis C virus [7] and in the data set on Hepatitis C virus [5] were 11% and 10.6%, respectively. For the same compound, the EC50 in the data set on Hepatitis C virus [2] was found to be 172 µM. The “inhibition (INH)” value in the data set on Hepatitis C virus [8] turned out to be 40%.
Regarding `CN1c2c(C(=O)Nc3ccc(NS(C)(=O)=O)cc3)nn(-c3cccc(F)c3)c2-c2ccccc2S1(=O)=O`, the figures for the EC50 in the data set on Hepatitis C virus [2] and in the data set with Hepatitis C virus [9] were 7.5 µM and 3.6 µM, respectively.
For the compound `CN1c2c(C(=O)Nc3ccc(NS(C)(=O)=O)cc3)nn(-c3ccccc3F)c2-c2ccccc2S1(=O)=O`, in the data set with Hepatitis C virus [2], the EC50 is 6.4 µM.
The same measure, in the same setting: the figure for `CN1c2c(C(=O)Nc3ccc(NS(C)(=O)=O)cc3)nn(-c3ccc(F)cc3)c2-c2ccccc2S1(=O)=O` is 23 µM.

Source of the values: ChEMBL document CHEMBL2321648, “Structure-based discovery of pyrazolobenzothiazine derivatives as inhibitors of hepatitis C virus replication” (J Med Chem, 2013).
